# Assay outcomes (PubChem BioAssay)
# An excerpt weighted towards active compounds, which were near 4.3% of everything screened.
# TAAR1 ag: human TAAR1 agonism; CHO RD-HGA16 TAAR1, Fluo-8 calcium fluorescence; vehicle wells 0%, saturating PEA agonist 100%; actives 0.99% (n = 360,000); AID 624467; activation, % at 3 µM;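 active = activation above the mean activation of all test compounds in the run plus 3 SD, cut at about 38% in these data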
# Target sequence (Q96RJ0 whole entry, looked up): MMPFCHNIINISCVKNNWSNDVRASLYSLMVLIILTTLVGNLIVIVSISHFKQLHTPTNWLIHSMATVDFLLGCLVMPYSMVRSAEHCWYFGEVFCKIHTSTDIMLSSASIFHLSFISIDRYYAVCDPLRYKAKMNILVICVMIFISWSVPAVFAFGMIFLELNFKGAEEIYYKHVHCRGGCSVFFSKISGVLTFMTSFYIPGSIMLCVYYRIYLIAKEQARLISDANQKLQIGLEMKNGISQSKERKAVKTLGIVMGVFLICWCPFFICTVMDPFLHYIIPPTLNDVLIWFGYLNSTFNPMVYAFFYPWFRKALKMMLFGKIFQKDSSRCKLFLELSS
#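 test system = CHO RD-HGA16 cells carrying human TAAR1 plus Gα16 | schedule = 17-24 h seeding, 75 min 37 °C dye, 30 min RT | compound dosing = 3 µM single concentration | control set = DMSO and PEA EC100 | replicates = n 1 | signal = Fluo-8 fluorescence, 5 s baseline then 140 s kinetic read | measure = percent activation vs PEA EC100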
# CHO parental Ca: signal in parental CHO cells, OX1R antagonist counter-screen; actives 0.63% (n = 330,000); AID 463079; inhibition, % at 5.6 µM; parental CHO-K1, ATP-induced calcium, Fluo-8 fluorescence;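 active = inhibition above that plate's mean sample inhibition plus 3 SD, cut at about 26% in these data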
#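 Assay system: parental CHO cells; Read-out basis: percent inhibition of ATP-evoked calcium rise, normalized to controls; Benchmarks: ATP and no-ATP DMSO wells; Compound dosing: single nominal dose of 5.6 µM per compound; Signal: Fluo-8 calcium dye fluorescence; Also added: ATP as calcium-mobilizing challenge; Repeats: singlicate.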
# OX1R antag-1: OX1R (human) antagonism; AID 485270; OX1R-expressing cells, FRET antagonist read-out; inhibition, % at 6.6 µM; O43613; actives 1.8% (n = 330,000); in the data active = inhibition mostly above about 38%, no sharp cut-off; inactive = mostly below about 40%
# GalR3 antag: human GalR3 antagonism. inhibition, % at 3 µM. actives 0.44% (n = 360,000). AID 651719. HEK293 GalR3-CNG cAMP membrane potential fluorescence; galR3 body fused to GalR1 C-terminus;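 active = inhibition above the screen-wide average plus 3 SD, cut at about 13% in these data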;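 also: forskolin and galanin both at EC90 stimulate the cells; cAMP rise reported by CNG channel membrane potential dye signal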
# Target sequence (O60755 1-299 limits assumed): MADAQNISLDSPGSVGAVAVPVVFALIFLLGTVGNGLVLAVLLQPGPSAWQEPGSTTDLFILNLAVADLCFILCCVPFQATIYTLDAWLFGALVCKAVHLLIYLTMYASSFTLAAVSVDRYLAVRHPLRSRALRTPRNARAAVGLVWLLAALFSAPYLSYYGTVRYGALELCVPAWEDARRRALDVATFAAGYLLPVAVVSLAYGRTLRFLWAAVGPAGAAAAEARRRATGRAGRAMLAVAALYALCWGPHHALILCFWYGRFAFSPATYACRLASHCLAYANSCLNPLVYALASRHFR
# TAAR1 antagonist: human TAAR1 antagonism; Q96RJ0; CHO RD-HGA16 TAAR1, Fluo-8 calcium fluorescence, antagonist; inhibition, % at 3 µM; actives 1.5% (n = 360,000); AID 624466;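 active = inhibition above a per-plate cutoff, the mean inhibition of test compounds on that plate plus 3 SD, cut at about 49% in these data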
#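 Test system – hTAAR1-expressing CHO RD-HGA16 cells, Gα16-coupled · Also added – β-PEA at EC80 concentration, post-compound challenge · Compound – 3 µM, single point · Incubation – dye loading 75 min at 37 °C, then 30 min room temperature · Measured by – Fluo-8 intracellular calcium dye fluorescence, real-time kinetic reads · Benchmarks – vehicle and agonist controls · Replicates – singlicate, one well per test compound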
# OX1R antag-2: antagonists of human orexin 1 receptor. actives 0.43% (n = 330,000). inhibition, % at 5 µM. O43613. CHO/OX1R cells, Fluo-8 calcium fluorescence, orexin A;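 active = inhibition above its plate's threshold, mean inhibition of all tested compounds on the plate plus 3 SD, cut at about 37% in these data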
# A number is an active result; n = inactive; x = no result shown.
SMILES,TAAR1 ag,CHO parental Ca,OX1R antag-1,GalR3 antag,TAAR1 antagonist,OX1R antag-2
C/C(COc1ccccc1)=N\NC(=O)c1nnn(-c2nonc2N)c1CSc1ccccc1,n,n,60.2,n,n,n
Cc1ccc(S(=O)(=O)N2[C@H](CC(=O)c3ccc(Cl)c(Cl)c3)OC[C@@H]2C)cc1,n,x,x,n,n,x
Cn1nccc1-c1ccc(C(=O)NCc2ccco2)c2occc12,n,x,x,n,n,x
NC(N)=N/N=C/c1cccc(Cl)c1Cl,42,n,n,n,n,n
Cc1ccccc1Cn1cc(NC(=O)c2noc3c2CC(C(C)(C)C)CC3)cn1 (stereo not drawn),39,n,n,n,63,n
COc1cccc(CNC(=O)[C@H]2CCCN2C(=O)[C@H]2CCCN2C(=O)c2ccc(F)cc2F)c1,n,x,x,n,n,x
CCCCn1c(=NC(=O)c2ccco2)c(C(=O)OCC)cc2c(=O)n3ccccc3nc21,n,n,76,n,n,n
COc1cc(NC(=O)CSc2nc(C3CC3)nc3ccccc23)cc(OC)c1,n,n,46.8,n,n,n
O=C(Nc1ccc(F)cc1)Nc1cc(OCC(F)(F)F)cc(OCC(F)(F)F)c1,n,40,n,n,n,n
Cc1cc(C)cc(N(CC(=O)NCCSc2ccccn2)S(=O)(=O)c2ccccc2)c1,n,n,n,n,49.3,n
CCC(c1nc2ccccc2[nH]1)n1c(-c2ccc3cc[nH]c3c2)nc2ccccc21 (stereo not drawn),n,x,x,n,n,x
COc1ccc(-c2cnc(SCC(=O)Nc3ccc4c(c3)OCO4)n2Cc2ccco2)cc1,n,x,x,n,51,x
C/C(Cn1nnc([N+](=O)[O-])n1)=N\NC(=O)c1ccccc1Cl,n,n,42,n,n,n
C[C@@H]1CN([C@@H](C)CO)C(=O)CCCn2nncc2CO[C@@H]1CN(C)C(=O)CCC(F)(F)F,n,x,x,n,n,x
COc1ccc(/C=N/Nc2ncc(-c3ccccc3)cn2)c(OC)c1,n,n,n,n,n,n
O=C(NCCN1CCC(n2c(=O)[nH]c3ccccc32)CC1)c1cccc2c1-c1ccccc1C2=O,n,x,x,n,59,x
CC1(C)N([O-])c2cc([N+](=O)[O-])ccc2[N+]1=O,n,n,53,n,n,n
CCOC(=O)C(=Cc1ccc(-c2ccsc2C(=O)OC)o1)C(=O)OCC,n,n,n,n,n,n
COc1ccc(S(=O)(=O)CC(=O)c2cc3cc(Br)ccc3oc2=O)cc1,42.4,n,n,n,n,n
O=C(c1cc(=O)[nH]c2ccccc12)N1CCN(S(=O)(=O)c2ccc(Cl)cc2)CC1,n,n,n,n,59,n
CCc1cccc(C)c1NC(=O)CSc1n[nH]c(N)n1,n,n,n,n,n,n
O=C(NCC1CCCO1)c1cc2c([nH]c3ccccc32)c(-c2cccc(Cl)c2)n1 (stereo not drawn),x,n,50,x,x,n
Cc1ccc(NC(=O)NCC2CCN(Cc3cccc(Cl)c3)CC2)cc1Cl,42.0,n,n,n,n,n
N#CC1(NC(=O)COC(=O)c2ccccc2[N+](=O)[O-])CCCCC1,n,n,n,n,n,n
Cc1ccc[n+](-c2nc([O-])sc2/C=N/Nc2ccc([N+](=O)[O-])cc2)c1,n,n,n,n,n,n
SMILES,TAAR1 ag,CHO parental Ca,OX1R antag-1,GalR3 antag,TAAR1 antagonist,OX1R antag-2
Cc1ccc(OCc2cc(C(=O)NCc3ccc(OC(F)(F)F)cc3)no2)cn1,40.9,n,n,n,n,n
COC(=O)c1sc(NC(=O)c2ccc(Cn3cc(Cl)cn3)o2)c(C#N)c1C,n,n,72,n,n,n
Brc1ccc2c(c1)OCCOCCOc1cc(Br)ccc1OCCOCCOCCO2,x,57,n,x,x,72
O=C1COc2ccc(S(=O)(=O)CCC(=O)N3CCN(c4cccc(C(F)(F)F)c4)CC3)cc2N1,n,38.1,n,n,n,n
COCc1cc(N2CCN(C(=O)OC(C)(C)C)C[C@H]2C)ccc1N1CC[C@H](O)C1,n,x,x,n,n,x
CCc1ccc(OCC(=O)Nc2nnc(-c3ccco3)s2)cc1,39,n,n,n,n,n
Oc1c(Br)cc(Br)c(/C=N/n2c(-c3ccccc3)n[nH]c2=S)c1Br,n,n,71,n,n,n
O=C1N/C(=N\S(=O)(=O)c2ccccc2)S/C1=C\c1cc([N+](=O)[O-])ccc1O,n,46,n,n,54,59
Cc1ccc(S(=O)(=O)N2CC3(O)CN(C(=O)OC(C)C)N(C(=O)OC(C)C)CC3(OC(=O)NCc3ccccc3)C2)cc1 (stereo not drawn),n,x,x,n,60,x
CCOc1ccc(CC(=O)Nc2ccc(S(=O)(=O)N3CCCC3)cc2)cc1,n,n,n,n,n,n
CCc1nc2ccc(C(=O)Nc3ccc4c(c3)OCC(=O)N4)cn2c1N(CC)Cc1cccc(Br)c1,n,x,x,n,n,x
Cc1cc(C(=O)COc2ccc(Cl)cc2Br)c(C)n1C,n,26,n,n,n,n
CSc1oc(-c2ccccc2)nc1S(=O)(=O)c1ccc(C)cc1,n,29,n,n,n,n
CN(c1ccccc1)S(=O)(=O)c1cc(C(=O)NCCCn2ccnc2)ccc1Cl,n,n,n,n,n,n
CCN1C(=O)[C@H]2[C@@H](c3ccc(C)cc3)N[C@]3(CCCN(Cc4ccc(F)cc4)C3=O)[C@H]2C1=O,n,x,x,n,n,x
C[C@@H]1COC(=O)[C@@H](Cc2ccc(F)cc2)C/C=C\C[C@H](CC(=O)N(CCO)Cc2ccccc2)C(=O)N1,n,n,n,n,n,n
Cc1ccc(C(=O)N2CCCCC2)cc1NC1=C(Cl)C(=O)N(Cc2ccccc2)C1=O,n,n,n,n,50,n
COc1ccc(-c2csc(NC(=S)NC(=O)c3cccs3)n2)cc1OC,n,x,x,n,49.6,x
Nc1ncnc(Nc2ccccn2)c1[N+](=O)[O-],n,n,64,n,n,n
COc1cc2c(ccc3cc(OC)c(OC)c(O)c32)cc1O,n,n,n,n,n,n
Cc1ccc(NC(=O)c2cc(-c3cccs3)nc3ccccc23)nc1,n,n,n,n,53.0,n
Nc1[nH]c(C(=O)c2ccccc2)c(-c2cccc3ccccc23)c1C(=O)NCc1ccc(Cl)cc1Cl,n,x,x,n,n,x
CCNC(=O)C1(C)CCCN(C(=O)CCc2cccs2)C1 (stereo not drawn),n,x,x,n,n,x
COCC(=O)NCC1CCN(C(=O)C(=O)c2cccs2)CC1,n,x,x,n,n,x
COc1ccc2[nH]cc(/C=C/c3cc[n+](C)cc3)c2c1,n,n,n,n,n,n
SMILES,TAAR1 ag,CHO parental Ca,OX1R antag-1,GalR3 antag,TAAR1 antagonist,OX1R antag-2
Cc1c(=O)n(OCc2cccc(F)c2)c2ccccc2[n+]1[O-],n,n,42,n,n,n
CSc1ccc(S(=O)(=O)NCC(=O)OCC(=O)N(C)C2CCCCC2)cc1[N+](=O)[O-],n,n,n,n,n,n
COc1cccc(C(O)c2nc(-c3cccc(CO)c3)cs2)c1 (stereo not drawn),n,x,x,n,n,x
c1ccc(CNc2c3ccccc3nc3ccccc23)cc1,n,n,n,n,n,n
COC(=O)c1c(C)oc2ccc(N(C(=O)c3ccncc3)S(=O)(=O)c3ccc(C)cc3C)cc12,n,38.3,n,n,n,n
Cn1c(=O)c2c(ncn2CC(=O)OCC(=O)Nc2cc(Cl)ccc2C#N)n(C)c1=O,n,n,n,n,n,n
